Results as given in ChEMBL document CHEMBL3603830, “Synthesis and structure-activity relationship of uracil nucleotide derivatives towards the identification of human P2Y6 receptor antagonists” (Bioorg Med Chem, 2015).
Activity calls are given as the source filed them. No cut-off for these calls is given here.

Legend:
P2Y purinoceptor 6 [1] = target: T1, P2Y purinoceptor 6 (Homo sapiens, UniProt Q15077); test: Agonist activity at human recombinant P2Y6 receptor expressed in human 1321N1 cells assessed as increase in intracellular calcium level by fluo-4 dye-based spectrofluorometric analysis; assay type: functional, cell-based
In short: (§1)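 1321N1 cells stably expressing recombinant hP2Y6-R were trypsin/EDTA-detached, loaded with 1 µM Fluo-4/AM in HBSS (Ca2+/Mg2+) for 25 min at 37 °C, then held 25 min at 37 °C for de-esterification. Stirred cuvette suspension read at ex 488/em 520 nm after compound addition, with UDP as control. Fmax/Fmin set with 0.1% Triton X-100 then 50 mM EDTA; [Ca2+] = Kd(F−Fmin)/(Fmax−F).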

P2Y purinoceptor 6 [2] = target: T1, P2Y purinoceptor 6; test: Antagonist activity at human recombinant P2Y6 receptor expressed in human 1321N1 cells assessed as inhibition of UDP-induced increase in intracellular calcium level at 30 uM incubated for 2 mins prior to UDP induction by fluo-4 dye-based spectrofluorometric analysis; assay type: functional, cell-based
In short: (§2)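 hP2Y6-R-expressing 1321N1 cells, Fluo-4/AM-loaded (1 µM, 25 min, 37 °C, then 25 min de-esterification) in HBSS with Ca2+/Mg2+, stirred in a cuvette with fluorescence at 488/520 nm. Analogue given 2 min before 1 µM UDP stimulation. Calcium calculated from Triton X-100/EDTA calibration. Two experiments in duplicate, mean ± SEM; one-way ANOVA against vehicle control.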

[3] = target: T2, NPP3 (ectonucleotide pyrophosphatase/phosphodiesterase family member 3) (Homo sapiens, UniProt O14638); test: Drug metabolism assessed as human NPP3-mediated compound hydrolysis at 100 uM after 3 hrs by HPLC analysis relative to UDP-treated control; assay type: ADME; settings: human NPP3 enzyme, read-out: Drug metabolism
T2 sequence (O14638 whole entry): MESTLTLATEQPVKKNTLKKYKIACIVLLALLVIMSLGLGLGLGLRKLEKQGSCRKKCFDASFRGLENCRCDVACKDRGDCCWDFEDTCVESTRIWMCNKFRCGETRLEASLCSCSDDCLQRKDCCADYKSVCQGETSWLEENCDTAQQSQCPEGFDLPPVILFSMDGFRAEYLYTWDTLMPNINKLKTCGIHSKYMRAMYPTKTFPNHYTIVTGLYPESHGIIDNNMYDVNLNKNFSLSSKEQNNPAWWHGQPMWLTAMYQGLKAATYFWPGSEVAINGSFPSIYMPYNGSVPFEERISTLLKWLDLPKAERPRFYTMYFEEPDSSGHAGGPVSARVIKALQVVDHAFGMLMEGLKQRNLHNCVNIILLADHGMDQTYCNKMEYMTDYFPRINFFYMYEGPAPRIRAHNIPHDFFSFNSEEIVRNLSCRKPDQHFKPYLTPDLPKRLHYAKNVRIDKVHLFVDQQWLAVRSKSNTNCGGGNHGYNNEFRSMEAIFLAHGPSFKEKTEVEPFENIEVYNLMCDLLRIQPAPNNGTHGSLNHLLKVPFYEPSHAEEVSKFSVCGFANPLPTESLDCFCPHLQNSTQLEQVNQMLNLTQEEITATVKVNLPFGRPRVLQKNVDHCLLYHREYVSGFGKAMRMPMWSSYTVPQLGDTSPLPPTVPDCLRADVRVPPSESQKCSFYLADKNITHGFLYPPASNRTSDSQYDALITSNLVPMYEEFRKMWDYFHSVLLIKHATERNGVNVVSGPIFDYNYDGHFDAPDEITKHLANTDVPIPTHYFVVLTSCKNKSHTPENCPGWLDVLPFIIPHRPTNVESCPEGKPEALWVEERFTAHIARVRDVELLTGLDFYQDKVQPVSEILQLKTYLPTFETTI
In short: (§3)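 Compound at 100 µM incubated at 37 °C with hNPP1 for 2 h or hNPP3 for 3 h, in buffer of 1 mM CaCl2, 200 mM NaCl, 10 mM KCl and 100 mM Tris, pH 8.5. Quenched with perchloric acid, neutralized to pH 7 with KOH, then C18 HPLC with isocratic TEAA (pH 7)/CH3CN. Degradation taken from the nucleoside monophosphate peak area minus control, relative to 100% UDP hydrolysis.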

P2Y purinoceptor 6 [4] = target: T1, P2Y purinoceptor 6; test: Agonist activity at human recombinant P2Y6 receptor expressed in human 1321N1 cells assessed as induction of calcium release at 100 uM by fluo-4 dye-based spectrofluorometric analysis; assay type: functional, cell-based
In short: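 1321N1 astrocytoma cells stably expressing recombinant hP2Y6-R, trypsin/EDTA-detached, loaded with 1 µM Fluo-4/AM in HBSS (Ca2+/Mg2+) for 25 min at 37 °C, then de-esterified 25 min. Stirred suspension in a quartz cuvette, excitation 488 nm and emission 520 nm. Compound added, with UDP as control. Fmax from 0.1% Triton X-100 and Fmin from 50 mM EDTA; [Ca2+]i = Kd(F−Fmin)/(Fmax−F). Two experiments in duplicate.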

[5] = target: T3, Ectonucleotide pyrophosphatase/phosphodiesterase family member 1 (Homo sapiens) (UniProt P22413); test: Inhibition of human NPP1-mediated UDP hydrolysis at 100 uM after 2 hrs relative to UDP-treated control
T3 sequence (whole entry): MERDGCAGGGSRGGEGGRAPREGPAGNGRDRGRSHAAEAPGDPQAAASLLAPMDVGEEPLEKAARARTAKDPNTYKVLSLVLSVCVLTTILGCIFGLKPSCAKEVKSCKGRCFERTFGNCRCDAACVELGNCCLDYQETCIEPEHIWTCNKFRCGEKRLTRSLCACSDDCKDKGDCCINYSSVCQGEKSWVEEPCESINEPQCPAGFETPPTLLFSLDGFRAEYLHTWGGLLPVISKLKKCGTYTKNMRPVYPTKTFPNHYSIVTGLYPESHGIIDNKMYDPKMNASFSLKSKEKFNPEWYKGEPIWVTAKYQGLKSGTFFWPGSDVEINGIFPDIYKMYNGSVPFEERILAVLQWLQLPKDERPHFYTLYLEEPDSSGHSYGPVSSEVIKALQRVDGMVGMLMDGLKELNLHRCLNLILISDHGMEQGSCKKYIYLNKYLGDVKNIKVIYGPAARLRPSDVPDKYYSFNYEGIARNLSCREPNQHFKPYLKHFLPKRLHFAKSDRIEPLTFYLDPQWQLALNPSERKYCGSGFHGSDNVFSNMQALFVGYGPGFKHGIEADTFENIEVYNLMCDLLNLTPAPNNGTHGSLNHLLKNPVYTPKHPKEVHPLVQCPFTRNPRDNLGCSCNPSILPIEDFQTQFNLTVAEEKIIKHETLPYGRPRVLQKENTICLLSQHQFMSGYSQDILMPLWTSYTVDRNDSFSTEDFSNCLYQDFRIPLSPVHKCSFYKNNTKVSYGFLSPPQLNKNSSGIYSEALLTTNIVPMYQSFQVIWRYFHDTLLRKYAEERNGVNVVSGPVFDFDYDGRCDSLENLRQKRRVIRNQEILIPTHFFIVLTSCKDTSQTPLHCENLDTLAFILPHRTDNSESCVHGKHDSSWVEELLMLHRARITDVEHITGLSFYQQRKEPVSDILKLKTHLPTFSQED
In short: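 21.44 µg hNPP1 extract pre-incubated 3 min at 37 °C in 1 mM CaCl2, 140 mM NaCl, 5 mM KCl and 50 mM Tris, pH 8.5. Reaction started with compound and UDP, each 100 µM final. Stopped after 2 h with ice-cold perchloric acid, neutralized with KOH, then HPLC. Compared with UDP-only reference samples. Mean ± S.D. of three experiments.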

[6] = target: T4, Ectonucleotide pyrophosphatase/phosphodiesterase family member 3 (Homo sapiens) (UniProt O14638); test: Inhibition of human NPP3-mediated UDP hydrolysis at 100 uM after 3 hrs relative to UDP-treated control
T4 sequence (whole entry): T2 sequence (O14638 whole entry)

[7] = target: T5, NPP1 (ectonucleotide pyrophosphatase/phosphodiesterase family member 1) (Homo sapiens, UniProt P22413); test: Drug metabolism assessed as human NPP1-mediated compound hydrolysis at 100 uM after 2 hrs by HPLC analysis relative to UDP-treated control; assay type: ADME; settings: human NPP1 enzyme, read-out: Drug metabolism; in short: as §3
T5 sequence (P22413 whole entry): T3 sequence (whole entry)

P2Y purinoceptor 6 [8] = target: T1, P2Y purinoceptor 6; test: Antagonist activity at human recombinant P2Y6 receptor expressed in human 1321N1 cells assessed as inhibition of UDP-induced increase in intracellular calcium level at 100 uM incubated for 2 mins prior to UDP induction by fluo-4 dye-based spectrofluorometric analysis; assay type: functional, cell-based; in short: as §2
P2Y purinoceptor 6 [9] = target: T1, P2Y purinoceptor 6; test: Agonist activity at human recombinant P2Y6 receptor expressed in human 1321N1 cells assessed as increase in intracellular calcium level at >100 uM by fluo-4 dye-based spectrofluorometric analysis; assay type: functional, cell-based; in short: as §1
P2Y purinoceptor 6 [10] = target: T1, P2Y purinoceptor 6; test: Agonist activity at human recombinant P2Y6 receptor expressed in human 1321N1 cells assessed as increase in intracellular calcium level at =>100 uM by fluo-4 dye-based spectrofluorometric analysis; assay type: functional, cell-based; in short: as §1
[11] = target: P2Y purinoceptor 2 (Homo sapiens) (UniProt P41231); test: Agonist activity at human recombinant P2Y2 receptor expressed in human 1321N1 cells assessed as increase in intracellular calcium level by fluo-4 dye-based spectrofluorometric analysis; assay type: functional, cell-based
P2Y purinoceptor 6 [12] = target: T1, P2Y purinoceptor 6; test: Antagonist activity at human recombinant P2Y6 receptor expressed in human 1321N1 cells assessed as inhibition of UDP-induced increase in intracellular calcium level incubated for 2 mins prior to UDP induction by fluo-4 dye-based spectrofluorometric analysis; assay type: functional, cell-based; in short: as §2
[13] = target: P2Y purinoceptor 4 (Homo sapiens) (UniProt P51582); test: Agonist activity at human recombinant P2Y4 receptor expressed in human 1321N1 cells assessed as increase in intracellular calcium level by fluo-4 dye-based spectrofluorometric analysis; assay type: functional, cell-based
P2Y purinoceptor 6 [14] = target: T1, P2Y purinoceptor 6; test: Agonist activity at human recombinant P2Y6 receptor expressed in human 1321N1 cells assessed as increase in intracellular calcium level at 100 uM by fluo-4 dye-based spectrofluorometric analysis relative to UDP-treated control; assay type: functional, cell-based; in short: as §1
P2Y purinoceptor 6 [15] = target: T1, P2Y purinoceptor 6; test: Agonist activity at human recombinant P2Y6 receptor expressed in human 1321N1 cells assessed as increase in intracellular calcium level at 10 uM by fluo-4 dye-based spectrofluorometric analysis relative to UDP-treated control; assay type: functional, cell-based; in short: as §1

T1 sequence (Q15077 whole entry): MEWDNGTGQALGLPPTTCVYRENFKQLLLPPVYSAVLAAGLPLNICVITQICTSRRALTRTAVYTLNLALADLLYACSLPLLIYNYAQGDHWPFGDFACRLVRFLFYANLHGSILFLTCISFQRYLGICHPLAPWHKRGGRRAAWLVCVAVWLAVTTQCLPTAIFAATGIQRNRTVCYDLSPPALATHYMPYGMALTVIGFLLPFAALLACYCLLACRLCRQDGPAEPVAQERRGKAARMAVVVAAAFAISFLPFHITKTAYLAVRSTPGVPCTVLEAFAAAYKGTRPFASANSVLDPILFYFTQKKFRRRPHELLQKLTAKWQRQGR
Chain of P2Y purinoceptor 2 (Homo sapiens) (P41231 whole entry): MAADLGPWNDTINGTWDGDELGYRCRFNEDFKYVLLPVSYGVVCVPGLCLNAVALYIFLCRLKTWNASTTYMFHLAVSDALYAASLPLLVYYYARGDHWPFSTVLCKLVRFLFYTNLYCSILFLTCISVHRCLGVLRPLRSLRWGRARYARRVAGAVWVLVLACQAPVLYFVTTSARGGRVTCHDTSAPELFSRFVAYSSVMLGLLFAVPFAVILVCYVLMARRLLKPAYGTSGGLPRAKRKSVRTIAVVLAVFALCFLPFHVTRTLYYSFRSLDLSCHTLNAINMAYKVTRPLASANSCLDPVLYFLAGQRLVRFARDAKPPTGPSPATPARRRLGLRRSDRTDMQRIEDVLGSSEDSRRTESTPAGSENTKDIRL
Chain of P2Y purinoceptor 4 (Homo sapiens) (P51582 whole entry): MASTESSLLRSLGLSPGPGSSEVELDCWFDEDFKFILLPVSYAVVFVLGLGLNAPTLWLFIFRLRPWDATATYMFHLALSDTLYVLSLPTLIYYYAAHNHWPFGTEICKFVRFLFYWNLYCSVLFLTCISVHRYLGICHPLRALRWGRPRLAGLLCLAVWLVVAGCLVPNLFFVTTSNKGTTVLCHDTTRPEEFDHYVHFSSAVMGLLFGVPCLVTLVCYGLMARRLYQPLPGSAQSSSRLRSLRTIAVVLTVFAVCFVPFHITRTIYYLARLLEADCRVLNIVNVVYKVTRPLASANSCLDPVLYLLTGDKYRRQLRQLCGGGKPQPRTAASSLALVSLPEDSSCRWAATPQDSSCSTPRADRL

With `O=c1[nH]c(=O)n([C@@H]2O[C@H](COP(=O)(O)C(Cl)(Cl)P(=O)(O)O)[C@@H](O)[C@H]2O)cc1F` as the compound, how does the Activity (P2Y purinoceptor 6 [1]) read?
The Activity was “Active”.

What about the inhibition (P2Y purinoceptor 6 [2]) of the same compound?
The inhibition was “inactive”.

With `COc1cn([C@@H]2O[C@H](COP(=O)(O)CS(=O)(=O)O)[C@@H](O)[C@H]2O)c(=O)[nH]c1=O` as the compound, how does the metabolised at 3 h, 100 µM [3] read?
The metabolised at 3 h, 100 µM was 11%.

What about the Activity (P2Y purinoceptor 6 [4]) of the same compound?
Its Activity is “inactive”.

What about the inhibition [5] of the same compound?
The inhibition was 48.4%.

What about the inhibition [6] of the same compound?
Its inhibition is 10.5%.

What about the metabolised at 2 h, 100 µM [7] of the same compound?
Its metabolised at 2 h, 100 µM is 21.6%.

What about the inhibition (P2Y purinoceptor 6 [8]) of the same compound?
Its inhibition is “inactive”.

What does the source list for `CC(C)c1cn([C@@H]2O[C@H](COP(=O)(O)CP(=O)(O)O)[C@@H](O)[C@H]2O)c(=O)[nH]c1=O`?
Activity (P2Y purinoceptor 6 [1]): inactive; inhibition (P2Y purinoceptor 6 [8]): 24%

What does the source list for `O=c1[nH]c(=O)n([C@H]2C[C@H](O)[C@@H](COP(=O)(O)C(Cl)(Cl)P(=O)(O)O)O2)cc1F`?
Activity (P2Y purinoceptor 6 [9]): inactive; inhibition (P2Y purinoceptor 6 [2]): inactive

Which Activity (P2Y purinoceptor 6 [10]) does the source give for `O=c1ccn([C@@H]2O[C@H](COP(=O)(O)OS(=O)(=O)O)[C@@H](O)[C@H]2O)c(=O)[nH]1` here?
Its Activity is “Active”.

What about the Activity [11] of the same compound?
The Activity was “inactive”.

And the metabolised at 3 h, 100 µM [3]?
The metabolised at 3 h, 100 µM was 28.3%.

What about the IC50 (P2Y purinoceptor 6 [12]) of the same compound?
Its IC50 is 112 µM.

And the Activity [13]?
The Activity was “inactive”.

What about the metabolised at 2 h, 100 µM [7] of the same compound?
Its metabolised at 2 h, 100 µM is 27.9%.

What about the inhibition (P2Y purinoceptor 6 [8]) of the same compound?
Its inhibition is “Active”.

With `Cc1cn([C@@H]2O[C@H](COP(=O)(O)CP(=O)(O)O)[C@@H](O)[C@H]2O)c(=O)[nH]c1=O` as the compound, how does the Activity (P2Y purinoceptor 6 [14]) read?
The Activity was 60%.

`COc1cn([C@@H]2O[C@H](COP(=O)(O)CP(=O)(O)O)[C@@H](O)[C@H]2O)c(=O)[nH]c1=O` was tested. Which Activity (P2Y purinoceptor 6 [15]) did it give?
Its Activity is 27%.

With `O=c1[nH]c(=O)n([C@@H]2O[C@H](COP(=O)(O)CP(=O)(O)O)[C@@H](O)[C@H]2O)cc1-c1ccccc1` as the compound, how does the Activity (P2Y purinoceptor 6 [1]) read?
The Activity was “inactive”.

And the inhibition (P2Y purinoceptor 6 [8])?
The inhibition was “inactive”.

For `O=c1[nH]c(=O)n([C@@H]2O[C@H](COP(=O)(O)C(F)(F)P(=O)(O)O)[C@@H](O)[C@H]2O)cc1F`, which Activity (P2Y purinoceptor 6 [1]) is on record?
Its Activity is “Active”.

What about the inhibition (P2Y purinoceptor 6 [2]) of the same compound?
The inhibition was “inactive”.

And the inhibition (P2Y purinoceptor 6 [8])?
Its inhibition is “Active”.
